Laboratory results: PubChem BioAssay
The source made the active and inactive calls.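 The calls were made as follows, unless noted: active = potentiation averaged over duplicate wells exceeding buffer-only control mean by more than 3 SD; inactive = the rest.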

What was measured:
[1] = thallium flux activation in parental CHO cells, counter-screen for KCNQ1 potentiator project (AID 493006;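 active = duplicate-averaged activation above buffer control mean plus 5 SD of those controls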); settings: parental CHO-K1 cells, FluxOR thallium flux, at 10 µM; stronger effect = higher value
Summary of the method: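 Assay system: Untransfected host CHO-K1 cells with FluxOR thallium dye | Probe or stimulus: Potassium/thallium depolarization pulse | Schedule: Overnight 37 °C plating, 90 min RT dye, 20 min compound | Detection: Kinetic thallium-flux fluorescence | Read-out: Max-minus-min fluorescence over baseline, percent of buffer-to-R-L3 span | Benchmarks: Low control buffer, high control R-L3 activator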

[2] = target: Potassium voltage-gated channel subfamily KQT member 1 (Homo sapiens) (UniProt P51787); assay: KCNQ1 potassium channel potentiators, confirmation, FluxOR thallium flux, CHO cells, duplicates (AID 493007); settings: KCNQ1 cell line, FluxOR thallium flux fluorescence, at 10 µM; stronger effect = higher value, % of reference activator effect, buffer zero;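 as to outcome: cells depolarized by a potassium plus thallium sulfate stimulus after compound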
Sequence of Potassium voltage-gated channel subfamily KQT member 1 (Homo sapiens) (P51787 whole entry, looked up): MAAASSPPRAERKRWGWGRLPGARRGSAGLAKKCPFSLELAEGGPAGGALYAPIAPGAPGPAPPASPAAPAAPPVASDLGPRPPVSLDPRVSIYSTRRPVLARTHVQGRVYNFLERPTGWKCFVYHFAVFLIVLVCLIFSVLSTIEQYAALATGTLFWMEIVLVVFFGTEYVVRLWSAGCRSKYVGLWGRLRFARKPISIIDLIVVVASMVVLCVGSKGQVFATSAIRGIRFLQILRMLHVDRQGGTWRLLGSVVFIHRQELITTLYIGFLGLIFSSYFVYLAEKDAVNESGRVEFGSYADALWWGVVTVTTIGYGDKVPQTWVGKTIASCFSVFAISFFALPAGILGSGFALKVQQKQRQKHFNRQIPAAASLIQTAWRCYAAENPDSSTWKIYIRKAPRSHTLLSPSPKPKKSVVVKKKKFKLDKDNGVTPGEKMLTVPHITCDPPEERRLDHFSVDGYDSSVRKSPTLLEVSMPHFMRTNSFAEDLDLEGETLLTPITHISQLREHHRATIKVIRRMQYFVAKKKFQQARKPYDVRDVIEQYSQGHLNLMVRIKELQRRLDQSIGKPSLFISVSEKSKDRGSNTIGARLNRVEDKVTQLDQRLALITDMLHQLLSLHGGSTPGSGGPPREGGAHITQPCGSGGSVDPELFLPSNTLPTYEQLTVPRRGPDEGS
Summary of the method: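 Material: KCNQ1-expressing CHO cell line; Incubation: FluxOR dye loading 90 min, compound exposure 20 min, room temperature; Detection: FluxOR Tl+ flux fluorescence, 10 s baseline plus 110 s recording; Read-out: percent activation between buffer and R-L3 responses; Control set: buffer-only wells as 0% and R-L3 activator as 100%; Replication: duplicate wells per compound.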

[3] = target: Potassium voltage-gated channel subfamily KQT member 2 (Rattus norvegicus) (UniProt O88943); assay: rat KCNQ2 channel potentiation, selectivity assay for KCNQ1 potentiator project, KCNQ2-CHO-K1 cells (AID 493009;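 active = mean duplicate potentiation above the buffer control mean plus 5 SD of buffer wells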;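 also: assay conditions were tuned for KCNQ1 rather than KCNQ2 modulators; signal is max minus min fluorescence divided by baseline after thallium stimulus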); settings: FluxOR thallium flux fluorescence, at 10 µM; stronger effect = higher value, scaled: buffer 0, activator control 100
Sequence of Potassium voltage-gated channel subfamily KQT member 2 (Rattus norvegicus) (O88943 whole entry, looked up): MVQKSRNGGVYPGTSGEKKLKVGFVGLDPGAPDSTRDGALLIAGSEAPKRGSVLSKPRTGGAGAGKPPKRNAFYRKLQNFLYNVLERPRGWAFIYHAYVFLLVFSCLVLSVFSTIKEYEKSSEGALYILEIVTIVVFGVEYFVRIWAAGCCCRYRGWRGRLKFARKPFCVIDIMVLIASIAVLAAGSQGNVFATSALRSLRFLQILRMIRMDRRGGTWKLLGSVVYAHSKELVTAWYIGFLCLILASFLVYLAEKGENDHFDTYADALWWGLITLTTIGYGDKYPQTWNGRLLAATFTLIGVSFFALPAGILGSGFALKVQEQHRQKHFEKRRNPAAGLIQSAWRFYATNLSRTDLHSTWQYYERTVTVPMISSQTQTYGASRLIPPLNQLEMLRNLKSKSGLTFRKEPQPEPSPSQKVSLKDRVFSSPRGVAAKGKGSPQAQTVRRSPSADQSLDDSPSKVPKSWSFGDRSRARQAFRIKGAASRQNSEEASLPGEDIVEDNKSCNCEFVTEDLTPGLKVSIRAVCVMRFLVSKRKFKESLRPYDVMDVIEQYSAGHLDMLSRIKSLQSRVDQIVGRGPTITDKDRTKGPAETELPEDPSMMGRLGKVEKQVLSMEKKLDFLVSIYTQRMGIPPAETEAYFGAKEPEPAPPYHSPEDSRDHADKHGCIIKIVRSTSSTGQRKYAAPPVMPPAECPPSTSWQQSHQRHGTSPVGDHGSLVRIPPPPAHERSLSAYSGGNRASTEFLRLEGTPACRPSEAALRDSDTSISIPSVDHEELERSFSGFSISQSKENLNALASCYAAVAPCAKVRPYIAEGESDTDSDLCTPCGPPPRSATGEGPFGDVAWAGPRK

[4] = target: Potassium voltage-gated channel subfamily KQT member 1 (Homo sapiens) (UniProt P51787); assay: KCNQ1 channel current potentiators, confirmation, orthogonal assay for KCNQ1 potentiator project, IonWorks patch clamp, KCNQ1-CHO cells (AID 493184;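 active = current rise at least 3 SD above the untreated control mean in each of two repeat wells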;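 as to current potentiation: percent change of the same well's current before compound addition so 0% = no change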); settings: automated patch clamp current, at 10 µM; stronger effect = higher value
Summary of the method: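 assay system = KCNQ1-expressing CHO cells | medium = external bath solution at pH 7.4 | probe or stimulus = 2,000 ms depolarization, -90 to +40 mV | compound dosing = 10 µM final, single point | measured by = automated voltage clamp, amphotericin B perforated patch | measure = percent current increase versus pre-compound level | replication = duplicates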

| Structure (SMILES) | outcome [1] | outcome [2] | outcome [3] | outcome [4] | potentiation [2] | activation [1] | potentiation [3] | current potentiation [4] |
| --- | --- | --- | --- | --- | --- | --- | --- | --- |
| Cc1ccccc1N(CC(=O)N/N=C/c1cc(C)n(-c2ccccc2C)c1C)S(C)(=O)=O | inactive | inactive | inactive | inactive | – | – | – | – |
| O=C(NN=C1c2ccccc2-c2ccccc21)c1ccccc1Br | inactive | – | inactive | inactive | 37% (active) | – | – | – |
| CCc1ccc(CNC(=O)CCn2nc(C)c3c(C)n(-c4ccccc4)nc3c2=O)cc1 | inactive | inactive | inactive | inactive | – | – | – | – |
| CC(NC(=O)c1ccncc1)C(C)(C)C (stereo not given) | inactive | inactive | inactive | inactive | – | – | – | – |
| COc1ccc(N2CCN(CC(=O)Nc3nc(C)cs3)CC2)cc1 | inactive | inactive | inactive | inactive | – | – | – | – |
| Cc1ccc(Oc2ccc(NC(=O)Cn3ccsc3=N)cc2)cc1 | inactive | inactive | inactive | inactive | – | – | – | – |
| CCCn1c(NC(=O)CN2C(=O)NC3(CCCC3)C2=O)nc2ccccc21 | inactive | inactive | inactive | inactive | – | – | – | – |
| CCCCN(CCCC)c1cn[nH]c(=O)c1Cl | inactive | inactive | inactive | inactive | – | – | – | – |
| COc1ccccc1CNC(=O)c1oc2ccc(S(=O)(=O)N3CCOCC3)cc2c1C | inactive | inactive | inactive | inactive | – | – | – | – |
| N=C1S/C(=C\c2ccco2)C(=O)N1c1nccs1 | – | inactive | – | inactive | – | 138% (active) | 186% (active) | – |
| COc1cccc(N=Nc2ccc(O)c3ncccc23)c1 | – | – | – | inactive | 44% (active) | 166% (active) | 170% (active) | – |
| COc1ccc2oc(C(=O)OCC(=O)N3CC(C)OC(C)C3)c(C)c2c1 (stereo not given) | inactive | inactive | inactive | inactive | – | – | – | – |
| COc1cc(S(=O)(=O)Nc2cccnc2)ccc1Cl | – | – | – | inactive | 64% (active) | 200% (active) | 212% (active) | – |
| COC(=O)c1cc2c(ccc3ccccc32)oc1=O | inactive | inactive | inactive | inactive | – | – | – | – |
| COc1ccccc1NS(=O)(=O)c1cc(NC(=O)c2cnccn2)ccc1N1CCOCC1 | – | – | – | inactive | 54% (active) | 222% (active) | 248% (active) | – |
| S=c1[nH]nc(-c2ccc(Cl)cc2)n1/N=C/C=C/c1ccco1 | – | – | inactive | inactive | 32% (active) | 159% (active) | – | – |
| O=C(Nc1ccccc1)C1=C(c2ccccc2)S(=O)(=O)CCS1(=O)=O | inactive | inactive | inactive | inactive | – | – | – | – |
| CCOC(=O)C1=NN(C(=O)c2ccccc2)C(O)(c2ccc(C)cc2)C1 (stereo not given) | – | – | – | inactive | 49.5% (active) | 141% (active) | 216% (active) | – |
| Cc1cccc(CS(=O)(=O)c2ncc(CO)n2C)c1 | inactive | inactive | inactive | inactive | – | – | – | – |
| CCCC(=O)N1CCN(Cc2nc3cc([N+](=O)[O-])ccc3n2C)CC1 | inactive | inactive | inactive | inactive | – | – | – | – |

| Structure (SMILES) | outcome [1] | outcome [2] | outcome [3] | outcome [4] | potentiation [2] | activation [1] | potentiation [3] | current potentiation [4] |
| --- | --- | --- | --- | --- | --- | --- | --- | --- |
| COc1ccc(-c2cnc3c(c2)CCC3(C#N)C#N)cc1 | inactive | inactive | inactive | inactive | – | – | – | – |
| OCCN1CCN(c2ncnc3c2sc2nc(N4CCOCC4)c4c(c23)CCC4)CC1 | inactive | – | inactive | inactive | 19% (active) | – | – | – |
| COc1ccc(CCNC(=O)CC(=O)N/N=C/c2ccc(Br)cc2)cc1OC | inactive | inactive | inactive | inactive | – | – | – | – |
| O=C(O)C(c1ccccc1)N1C(=O)/C(=C\c2ccc(-c3ccc(Br)cc3)o2)SC1=S (stereo not given) | inactive | – | inactive | – | 17.5% (active) | – | – | 15% (active) |
| CC12CCC(C/C1=N\N=C1\NC(=O)/C(=C\c3ccc(Cl)cc3)S1)C2(C)C (stereo not given) | – | – | – | inactive | 74.5% (active) | 175% (active) | 204% (active) | – |
| O=C(/C=C/c1ccccc1)C1C(=O)c2ccccc2C1=O | inactive | – | – | inactive | 25.5% (active) | – | 146% (active) | – |
| O=c1ccc(N=Nc2ccccc2)ccc1O | – | – | – | inactive | 138% (active) | 322% (active) | 430% (active) | – |
| O=C(Nc1nnc(-c2ccco2)o1)c1cccc(Cl)c1 | inactive | inactive | inactive | inactive | – | – | – | – |
| S=c1nc(COc2ccccc2)[nH]c2ccccc12 | – | – | – | inactive | 212% (active) | 698% (active) | 552% (active) | – |
| COc1ccc(NC(=O)CC2C(=O)NCCN2C(=O)Nc2ccc(C(F)(F)F)cc2)cc1 (stereo not given) | inactive | inactive | inactive | inactive | – | – | – | – |
| O=C(CN(c1ccc(Cl)cc1)S(=O)(=O)c1ccc(Cl)c([N+](=O)[O-])c1)NCCc1ccc(F)cc1 | inactive | inactive | inactive | inactive | – | – | – | – |
| c1ccc2c(c1)OCC(CNc1ncnc3nc[nH]c13)O2 (stereo not given) | – | – | – | inactive | 46% (active) | 227% (active) | 194% (active) | – |
| C=CCNC(=S)Nc1sc2c(c1C(=O)OCC)CC(C)(CC)OC2 (stereo not given) | – | – | – | inactive | 49.5% (active) | 318% (active) | 254% (active) | – |
| COc1cc(C2NC(=O)NC(O)(C(F)(F)F)C2C(C)=O)cc(OC)c1OC (stereo not given) | inactive | inactive | inactive | inactive | – | – | – | – |
| CC(C)CC(=O)NC(=S)Nc1nc(-c2ccccc2)cs1 | – | – | – | inactive | 152% (active) | 284% (active) | 316% (active) | – |
| O=C(NC(=S)Nc1cccc(Cl)c1N1CCCCC1)c1ccco1 | – | – | – | inactive | 148% (active) | 156% (active) | 178% (active) | – |
| COc1ccc(S(=O)(=O)NCCOc2ccccc2)cc1OC | inactive | inactive | inactive | inactive | – | – | – | – |
| C/C(CCc1oc2c(Br)cc(Br)cc2c1-c1ccc(C)o1)=N\O | inactive | inactive | inactive | inactive | – | – | – | – |
| CCN(CC)C(=S)NC(=O)c1ccc(OC)c(Br)c1 | – | – | – | inactive | 63.5% (active) | 209% (active) | 209% (active) | – |
| CN(C)c1ccc(NC(=O)COC(=O)c2cc(Cl)ccc2[N+](=O)[O-])cc1 | inactive | inactive | inactive | inactive | – | – | – | – |

| Structure (SMILES) | outcome [1] | outcome [2] | outcome [3] | outcome [4] | potentiation [2] | activation [1] | potentiation [3] | current potentiation [4] |
| --- | --- | --- | --- | --- | --- | --- | --- | --- |
| COc1cc(C(=O)NNC(=O)C2CC2)cc(OC)c1OC | inactive | inactive | inactive | inactive | – | – | – | – |
| COc1ccc(C(=O)NC(=S)N(Cc2ccccc2)Cc2ccccc2)cc1 | – | – | – | inactive | 168% (active) | 385% (active) | 436% (active) | – |
| CN1CCN(c2nc(-c3cccs3)cc(C(F)(F)F)n2)CC1 | – | inactive | inactive | inactive | – | 142% (active) | – | – |
| O=C(O)c1ccccc1NS(=O)(=O)c1cccc(-n2sc3ccccc3c2=O)c1 | – | – | inactive | inactive | 18% (active) | 154% (active) | – | – |
| CC(CCc1ccccc1)NC(=O)c1ccccc1C(=O)O (stereo not given) | inactive | inactive | inactive | inactive | – | – | – | – |
| Cc1cccc(N=Cc2cc(Br)cc(Cl)c2O)c1 | – | – | inactive | inactive | 27% (active) | 188% (active) | – | – |
| COc1ccc(OCC(=O)NC(=S)Nc2ccc(N3CCOCC3)c(Cl)c2)cc1 | – | – | inactive | inactive | 33.5% (active) | 142% (active) | – | – |
| O=C(NC(=S)N(CCc1ccccc1)CCc1ccccc1)c1ccco1 | – | – | – | inactive | 364% (active) | 408% (active) | 560% (active) | – |
| COc1cccc2sc(N(CCCN(C)C)C(=O)CCS(=O)(=O)c3ccccc3)nc12 | inactive | inactive | inactive | inactive | – | – | – | – |
| O=C(OCc1cccc([N+](=O)[O-])c1)c1ccncc1 | inactive | inactive | inactive | inactive | – | – | – | – |
| O=C(Nc1cccc(NC(=O)c2c(F)cccc2F)n1)c1c(F)cccc1F | inactive | inactive | inactive | inactive | – | – | – | – |
| CNCc1ccccc1Sc1cccc2ccccc12 | inactive | inactive | inactive | inactive | – | – | – | – |
| CCOC(=O)Cn1c(=N)n(CCOc2ccc(Br)cc2)c2ccccc21 | inactive | inactive | inactive | inactive | – | – | – | – |
| CCN(CC)c1ccc(Nc2cc3n(c(=O)n2)CCc2cc(OC)c(OC)cc2-3)cc1 | inactive | inactive | inactive | inactive | – | – | – | – |
| CCc1cc(-c2n[nH]c(C)c2-c2nc3ccccc3s2)c(O)cc1OCC(=O)NN | inactive | inactive | inactive | inactive | – | – | – | – |
| COc1ccc2[nH]c3c(c2c1)CCNC3C1CC=C(C)CC1 (stereo not given) | inactive | inactive | inactive | inactive | – | – | – | – |
| O=C1c2cccc3cccc(c23)C(=O)C1(O)O | inactive | inactive | inactive | inactive | – | – | – | – |
| C=CCn1c(=S)[nH]c2ccc(Br)cc2c1=O | – | – | – | inactive | 51% (active) | 208% (active) | 200% (active) | – |
| O=C(C1CCCCC1)N(CCN1CCCC1)c1nc2ccccc2s1 | inactive | inactive | inactive | inactive | – | – | – | – |
| COCCn1c(=S)[nH]c2sc3c(c2c1=O)CCC(C)C3 (stereo not given) | – | – | – | inactive | 191% (active) | 541% (active) | 514% (active) | – |
